Compound activity (PubChem)
NLRP3 yeast inh: inhibitors of NALP3 inflammasome in yeast; Yeast reconstituted NLRP3/ASC/caspase-1, beta-gal luminescence, 24 h; inhibition, % at 10 µM; 330,000 tested, 0.39% active; AID 2825;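 active = inhibition of 50% or more; inactive = inhibition below 50%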;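 note: plate controls were induced DMSO wells for no effect and uninduced yeast grown without galactose for full effect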
T cruzi repl: blocks replication of Trypanosoma cruzi; T. cruzi beta-gal in NIH3T3, luminescence, 90 h; inhibition, % (no concentration beside the values); 300,000 tested, 1.4% active;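 active = mean inhibition across valid replicates above about 55%, limit read from the data; inconclusive = mean below that limit but half or more replicates reach it; inactive = mean below it, under half of replicates reach it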;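 note: signal also drops with host cell toxicity which is not excluded here; 0% = plate median of DMSO wells and 100% = zero luminescence signal; higher percent means less beta-gal luminescence so fewer parasites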
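Test system: β-gal T. cruzi (Tulahuen C4) inside NIH/3T3 cells / Quantity: 5,000 cells/well / Measured by: luminescence from GalScreen with 0.05% NP40, read after 60 min / Medium: DMEM plus 2% FBS / Measure: parasite load inhibition, % / Reagent: Tulahuen C4 trypomastigotes, 5000/well / Schedule: co-culture of at least 90 h after 3 h attachment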
CSC inhib: blocks cancer stem cells | AID 2717 | 300,000 tested, 1.1% active | cancer stem cell-like cells viability, luminescence | inhibition, % at 7.5 µM; in the data active = inhibition above about 75%; inconclusive = no clear call, values can overlap the other calls; tested in HMLE shEcad cells
Mdm2 MdmX PPI: human Mdm2/MdmX binding inhibition; O15151+Q00987; inhibition, % at 8 µM; AID 485346; 330,000 tested, 3% active; SaOS-2 split-luciferase Mdm2/MdmX complementation, luminescence;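 active = inhibition of at least 50% at 8 µM in the primary screen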
Target sequence (O15151 whole entry, looked up): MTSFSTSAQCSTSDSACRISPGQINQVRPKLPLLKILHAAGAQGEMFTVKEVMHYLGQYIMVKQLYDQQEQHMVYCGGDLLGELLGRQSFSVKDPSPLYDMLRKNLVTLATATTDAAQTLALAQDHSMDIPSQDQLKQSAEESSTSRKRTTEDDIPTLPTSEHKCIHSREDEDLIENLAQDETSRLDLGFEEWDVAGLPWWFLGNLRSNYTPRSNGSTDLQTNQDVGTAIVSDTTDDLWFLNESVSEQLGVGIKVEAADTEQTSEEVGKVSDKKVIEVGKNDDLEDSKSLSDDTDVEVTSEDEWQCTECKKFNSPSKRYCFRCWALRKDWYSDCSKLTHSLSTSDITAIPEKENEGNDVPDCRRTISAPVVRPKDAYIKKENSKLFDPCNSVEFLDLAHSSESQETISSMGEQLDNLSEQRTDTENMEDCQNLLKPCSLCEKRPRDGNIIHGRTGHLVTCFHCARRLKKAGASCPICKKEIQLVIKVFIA
Target sequence (Q00987 whole entry, looked up): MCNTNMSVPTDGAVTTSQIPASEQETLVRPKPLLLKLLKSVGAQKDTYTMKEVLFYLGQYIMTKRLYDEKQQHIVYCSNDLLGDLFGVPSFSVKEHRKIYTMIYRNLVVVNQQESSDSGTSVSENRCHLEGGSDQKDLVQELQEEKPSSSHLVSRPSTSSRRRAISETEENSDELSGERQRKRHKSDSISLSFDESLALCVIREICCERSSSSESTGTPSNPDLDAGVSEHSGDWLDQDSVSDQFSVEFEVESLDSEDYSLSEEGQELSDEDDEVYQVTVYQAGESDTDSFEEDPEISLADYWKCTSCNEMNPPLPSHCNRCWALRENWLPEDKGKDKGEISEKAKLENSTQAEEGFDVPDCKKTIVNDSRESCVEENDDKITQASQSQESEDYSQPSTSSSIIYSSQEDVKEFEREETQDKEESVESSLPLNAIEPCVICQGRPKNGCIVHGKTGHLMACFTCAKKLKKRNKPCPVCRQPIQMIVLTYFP
Calb FLC: affects C. albicans growth with fluconazole; C. albicans CaCi-2 + fluconazole, Alamar Blue growth, 48 h; growth inhibition, % (test concentration not listed); 300,000 tested, 0.57% active; AID 1979;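 active = growth inhibition above about 58% in most replicates, limit read from the data, passing the limit was not always enough; inconclusive = exactly half the replicates above a set limit; inactive = most replicates below a set limit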;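 note: all wells also contain fluconazole at 8 µg/ml as a sub-toxic cotreatment; 0% = median of DMSO wells and 100% = median of geldanamycin control wells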
Beta apoptosis: blocks beta cell apoptosis; INS-1E cytokine-induced death, ATP luminescence, 48 h; percent of positive-control rescue, neutral wells zero; protection from apoptosis, % (concentration not given with the values); 300,000 tested, 0.8% active; AID 435005;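 active = Every replicate reaches about 75%, or at least half do and their mean reaches it too, limit read from the data; inconclusive = At least half of replicates reach the limit but their mean does not; inactive = Under half of replicates reach the limit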;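 note: 0% = cytokine-treated negative control wells and 100% = positive control rescue; higher means more ATP so stronger rescue from cytokine killing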
Mdm2 MdmX conf: confirmation of human Mdm2/MdmX interaction inhibitors | 10,000 tested, 55% active | shares compounds with Mdm2 MdmX PPI | Mdm2-MdmX binding, luminescent assay | inhibition, % at 8 µM; in the data active = inhibition above about 40%
Full FLuc ctr: full-length luciferase inhibition in Mdm2/MdmX counter-screen. shares compounds with Mdm2 MdmX PPI. SaOS-2 full-length luciferase counterscreen, luminescence. inhibition, % at 8 µM. 6,200 tested, 77% active;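 active = mean inhibition at 8 µM reaching about 37%, which flags the compound as non-specific, limit read from the data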;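 note: p53-null SaOS-2 cells with luciferase driven by a doxycycline-inducible promoter; compound on cells about two nights before reading with doxycycline added after day one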
Starred values were filed as active, the others as inactive; ? = inconclusive; . = not tested or not shown. An excerpt weighted towards active compounds, which were near 5.3% of everything screened.

SMILES | NLRP3 yeast inh | T cruzi repl | CSC inhib | Mdm2 MdmX PPI | Calb FLC | Beta apoptosis | Mdm2 MdmX conf | Full FLuc ctr
CC(C)c1ccc(Nc2nnc(SC3CCOC3=O)s2)cc1 (centres undefined) | 5 | 2 | -10 | 52* | -2 | -9 | -3 | .
CC1Nc2ncnc(N3CCc4ccccc4C3)c2N(Cc2ccc(Br)cc2)C1=O (centres undefined) | 19 | 24 | 69 | 54* | 11 | 5 | 40 | 58*
CN(C)S(=O)(=O)c1ccc(C(=O)NCc2nnc(SCC(=O)N3CCCCCC3)o2)cc1 | 1 | 5 | 4 | 8 | -4 | 3 | . | .
C/C(=N/NS(=O)(=O)c1cc(C)ccc1C)c1ccncc1 | 6 | -6 | 13 | -8 | -12 | -11 | . | .
N#Cc1cc2ccccc2nc1SCC(=O)NC1CC1 | 27 | 1 | 2 | 12 | -4 | -8 | . | .
CCOC(=O)c1c(C)[nH]c(C(=O)COC(=O)c2ccccc2NC(=O)c2ccco2)c1C | -6 | 8 | -4 | 63* | 15 | -4 | 16 | .
COc1ccc(-n2cc(CNC3CCN(C)CC3)c(-c3cccc(F)c3)n2)cc1 | 15 | 17 | 14 | 66* | -21 | 1 | 57* | 41*
CCCCN(CCCC)CCNC(=O)c1cn(CC)c2ccc(S(=O)(=O)N3CCc4ccccc4C3)cc2c1=O | 9 | 36 | 0 | 72* | -5 | 3 | 24 | .
Cc1c(CN2CCC(CO)(Cc3cccc(C(F)(F)F)c3)CC2)c2ccccc2n1C | 7 | 56* | . | 68* | 1 | 7 | 42* | 71*
CC(=O)Nc1sc2c(c1-c1nc3ccccc3s1)CCN(C(C)C)C2 | -12 | . | 56 | 100* | . | 100* | 69* | 60*
C=CCSc1nc(-c2ccccc2)c(C#N)c(=O)[nH]1 | -1 | 2 | 1 | -15 | -11 | -4 | . | .
COc1ccccc1/C=C/C1(C(=O)NC2CCCC2)CC(=O)N1c1ccccc1 (centres undefined) | 11 | 14 | 51 | 65* | 6 | 17 | 64* | 79*
C/C(=N\NC(=O)c1c(C)nc2ccccn12)c1ccc(O)cc1O | 48 | 51 | 4 | 74* | 4 | 88* | 78* | 34
CCCCCOC(=O)C1=C(C)NC(=O)NC1c1ccc2c(c1)OCO2 (centres undefined) | 13 | 2 | -11 | 8 | 0 | -1 | . | .
Cc1ccc(S(=O)(=O)c2nc(-c3ccccc3Cl)oc2N(C)C)cc1 | 34 | -10 | 1 | 56* | 10 | -6 | 72* | 73*
COc1ccc(-c2sc3cc4c(cc3c2C#Cc2cncn2C)OCO4)cc1 | -33 | . | 67 | -9 | . | -3 | . | .
CCOc1ccc(-c2nnc(SCC(=O)Nc3ccc4c(c3)c3ccccc3n4CC)n2N)cc1 | 10 | 2 | 52 | 71* | ? | 71 | 71* | 23
Cn1c(=O)[nH]c(=O)c2c1nc(SCC(O)CCl)n2Cc1ccccc1 (centres undefined) | 29 | -5 | -11 | 32 | 6 | 5 | . | .
C/C(=N/Nc1cc(-c2ccccc2)nc(-c2ccccc2)n1)c1ccc(O)cc1 | 7 | 52 | 106* | 56* | 0 | 7 | 19 | .
O=[N+]([O-])c1cccc(-c2nc(NCc3ccccc3)c3ccccc3n2)c1 | 9 | 46 | 30 | 25 | 7 | 14 | . | .
COc1ccccc1N=Nc1ccc(O)c2ncccc12 | 18 | 46 | 27 | 68* | 97* | 20 | 38 | 92*
COc1ccc(C2c3c(ncn(CCN4CCOCC4)c3=N)Oc3ccc4ccccc4c32)cc1 (centres undefined) | 7 | 20 | 26 | 71* | 1 | -1 | 55* | 65*
COCCNC(=O)Cc1c(C)c2c(cc(C)c3c(C(C)(C)C)coc32)oc1=O | 5 | 13 | 69 | 67* | -11 | 29 | 44* | 64*
CCC(=O)Nc1c(C)nn(-c2ccc(C)c(C)c2)c1C | 11 | -9 | 1 | -26 | ? | -6 | . | .
Cc1cccc(NC(=O)Nc2ccc(C#N)cc2)n1 | 22 | 20 | 11 | 78* | 4 | -19 | 67* | 78*
SMILES | NLRP3 yeast inh | T cruzi repl | CSC inhib | Mdm2 MdmX PPI | Calb FLC | Beta apoptosis | Mdm2 MdmX conf | Full FLuc ctr
COCCN=C1N[C@@H](c2cccc(C(F)(F)F)c2)C(C(=O)OC)=C(C)N1Cc1ccccc1 | 20 | 26 | 4 | 45 | -8 | 5 | . | .
O=C(Nc1ccc(Cl)c(Cl)c1)c1ccc(Cl)c(Cl)c1 | 22 | 20 | 14 | 12 | . | 3 | . | .
Cc1ccc2nc(NC(=O)C3CCN(S(=O)(=O)c4cccs4)CC3)sc2c1 | -7 | 45 | 28 | 12 | 39 | 31 | . | .
Cn1nc(-c2ccccc2)c(CSc2ccccc2Cl)c1Cl | 12 | 12 | 8 | 53* | ? | -15 | 65* | 56*
COc1ccccc1CN=C1NC(=O)C(CC(=O)Nc2ccc(C(C)=O)cc2)S1 (centres undefined) | 2 | -2 | -12 | 5 | -12 | 2 | . | .
Brc1ccc(N/N=C(/N=Nc2nn[nH]n2)c2ccccc2)cc1 | 35 | -28 | -10 | 77* | 124* | 96* | 85* | 14
Cc1[nH]c(=O)c(C(=O)/C=C/c2ccccc2F)c2c1CCCC2 | 15 | ? | 38 | 80* | -27 | 7 | 99* | 53*
O=C(NC1CC1)C1=C[C@H](C2CC2)C[C@H](OCCCCO)O1 | 3 | -18 | 7 | 12 | 5 | -1 | . | .
COc1cc(OC)c(NC(=O)c2ccoc2C)cc1Cl | 33 | 8 | -15 | 18 | 9 | -1 | . | .
N#CC1=C(SCC(N)=O)NC2=C(C(=O)c3ccccc32)C1c1ccc(Cl)cc1 (centres undefined) | 6 | -18 | 51 | 50* | -2 | 13 | -8 | .
O=C(CCc1ccccc1F)N1CCN(c2ccc(C(F)(F)F)cn2)CC1 | 32 | 16 | 7 | 25 | -3 | -7 | . | .
CCCn1nc(C(=O)Nc2cccc(S(=O)(=O)N(C)c3ccccc3)c2)c2ccccc2c1=O | 2 | . | -4 | 53* | . | 12 | 13 | .
O=C(CCS(=O)(=O)c1ccc(Cl)cc1)Nc1nccs1 | 0 | . | . | 25 | . | . | . | .
COc1ccc(N2C(=S)N=C(Nc3cccc(C)c3)C23CCCCC3)cc1 | 5 | -12 | -8 | 10 | ? | 3 | . | .
CC1(C)C[C@H]2C3=CCC4[C@@]5(C)CC[C@H](O)[C@](C)(CO)C5CC[C@@]4(C)[C@]3(C)C[C@H]3O[C@@H]1[C@H](O)[C@]32CO (some centres undefined) | 15 | . | -21 | 10 | . | 2 | . | .
CC(C)N(C(C)C)S(=O)(=O)c1ccc(Cl)nc1 | 16 | -12 | 3 | -1 | -2 | 1 | . | .
